Results on nine molecules are retold here after ChEMBL document CHEMBL4425157, “New antibacterial agents: Hybrid bioisoster derivatives as potential E. coli FabH inhibitors” (Bioorg Med Chem Lett, 2016).

≈ marks a conversion by molar mass, not a printed value. Calls of active or inactive are those of the source. No cut-off for these calls is given here.

Data set [1] deals with Escherichia coli. The data set is described as follows: Antibacterial activity against Escherichia coli ATCC 25922 by broth microdilution method. Type of data set: functional. The method in brief: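 MIC read by broth microdilution, run in duplicate.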
The test system of data set [2] is Staphylococcus aureus. The data set is described as follows: Antibacterial activity against Staphylococcus aureus ATCC 29213 by broth microdilution method. Type of data set: functional.
Data set [3] relates to Candida albicans. The data set is described as follows: Antifungal activity against Candida albicans ATCC 10231 by broth dilution method. The class given is functional.
Data set [4] in a line: Induction of nitrite formation at 100 uM measured after 1 hr in presence of L-cysteine by Griess assay. Type of data set: functional. In a few lines: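 Compound at 100 µM incubated with 5 mM L-cysteine in 50 mM phosphate buffer pH 7.4/methanol (1:1), 1 h at 37 °C; aliquots taken and nitrite quantified by Griess reaction.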
Data set [5] is described as follows: Growth inhibition of african green monkey Vero cells at highest concentration measured after 72 hrs by MTS assay relative to control. Type of data set: cell-based. The following applies: chlorocebus sabaeus, read-out: GI. The method in brief: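 Vero cells in MTS viability assay; the value is the percentage growth inhibition at the highest compound concentration tested.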

Data set [6] has as its system Vero. The data set is described as follows: Cytotoxicity against african green monkey Vero cells assessed as reduction in cell viability measured after 72 hrs by MTS assay. Type of data set: cell-based. The following applies: Chlorocebus sabaeus. The method in brief: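 Vero cells exposed to compounds, with viability read by MTS assay; IC50 derived from the viability data.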

With GENTAMICIN, the MIC was below 0.02 µM in data set [1] and 0.076 µM in data set [2].
As for `C[C@@H]1[C@H](O)[C@@H](C)/C=C/C=C/C=C/C=C/C=C/C=C/C=C/[C@H](O[C@@H]2O[C@H](C)[C@@H](O)[C@H](N)[C@@H]2O)C[C@@H]2O[C@](O)(C[C@@H](O)C[C@@H](O)[C@H](O)CC[C@@H](O)C[C@@H](O)CC(=O)O[C@H]1C)C[C@H](O)[C@H]2C(=O)O` [AMPHOTERICIN B], the minimum inhibitory concentration (MIC) in data set [3] stood at 0.027 µM (≈ 0.025 µg/mL).
For `Cc1c(/C=N/NS(=O)(=O)c2ccc(C(C)(C)C)cc2)no[n+]1[O-]`, the minimal inhibitory concentration (MIC) is 287 µM (≈ 97.1 µg/mL) in data set [1], above 100 µM in data set [2] and above 100 µM in data set [3]. Moreover, the outcome in data set [4] was inactive. Besides, in data set [5], the inhibition at 72 h was 74.8%. Moreover, the half-inhibitory concentration (IC50) in data set [6] is above 100 µM.
In the case of `CO[C@H]1/C=C/O[C@@]2(C)Oc3c(C)c(O)c4c(O)c(c(/C=N/N5CCN(C)CC5)c(O)c4c3C2=O)NC(=O)/C(C)=C\C=C\[C@H](C)[C@H](O)[C@@H](C)[C@@H](O)[C@@H](C)[C@H](OC(C)=O)[C@@H]1C` [RIFAMPIN], the inhibition at 72 h in data set [5] came out at 44.8%. Moreover, the IC50 in data set [6] was above 100 µM.
Regarding `CC1(C)S[C@@H]2[C@H](NC(=O)[C@H](N)c3ccccc3)C(=O)N2[C@H]1C(=O)O` [AMPICILLIN], the minimum inhibitory concentration (MIC) was found to be 9.59 µM (≈ 3.35 µg/mL) in data set [1] and 1.1 µM (≈ 0.384 µg/mL) in data set [2].
Take `Cc1c(/C=N/NS(=O)(=O)c2ccc([N+](=O)[O-])cc2)no[n+]1[O-]`: the MIC in data set [1] is above 300 µM; in data set [2], above 100 µM; in data set [3], above 100 µM. Further, the outcome in data set [4] was inactive. For the same molecule, the inhibition at 72 h in data set [5] worked out at 0%. Besides, in data set [6], the IC50 is above 100 µM.
In the case of `COc1ccc(S(=O)(=O)N/N=C/c2no[n+]([O-])c2C)cc1`, the minimal inhibitory concentration (MIC) in data set [1] is 77.8 µM (≈ 24.3 µg/mL); in data set [2], above 100 µM; in data set [3], above 100 µM. Also, the result in data set [4] was inactive. Further, in data set [5], the inhibition at 72 h stood at 0%. Moreover, the IC50 in data set [6] was above 100 µM.
Take `Cc1c(/C=N/NS(=O)(=O)c2ccccc2)no[n+]1[O-]`: the results for the MIC in data set [1], in data set [2] and in data set [3] were 10.7 µM (≈ 3.03 µg/mL), above 100 µM and above 100 µM, respectively. In data set [4], the outcome was inactive. Also, in data set [5], the inhibition at 72 h was 63.4%. Moreover, in data set [6], the IC50 was above 100 µM.
As to `Cc1ccc(S(=O)(=O)N/N=C/c2no[n+]([O-])c2C)cc1`, the MIC was 0.36 µM (≈ 0.107 µg/mL) in data set [1], above 100 µM in data set [2] and above 100 µM in data set [3]. For the same molecule, in data set [4], the outcome was inactive. For the same molecule, the inhibition at 72 h in data set [5] worked out at 8.38%. Moreover, in data set [6], the IC50 is above 100 µM.
